In PMC6235538 (Science Advances, 2018):
Bridges are numbered along the chain shown (N, C = ends). Where no end group is shown, it is not given here.

Key:
[1] = tested on: FL-BCRs on transduced Raji lymphoma cells; test: Surface staining of BCR-transduced Raji cells by biotinylated peptides; type: binding, human; details: synthetic biotinylated peptides, flow cytometry
How it was run: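 Raji cells were lentivirally transduced with a lymphoma BCR scFv fused to a membrane-anchored human antibody Fc fragment, then FACS-sorted for BCR carriers. Cells were grown with 10% FBS, 10 mM Hepes, penicillin/streptomycin and 2 mM GlutaMAX. Surface staining used synthetic biotinylated peptides and an anti-IgG Fc antibody, read by flow cytometry. One Raji population served as the Fc-staining control.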

[2] = tested on: cells from FL patient 4 biopsy; test: Flow cytometry staining of control biopsy cells; type: binding, human; details: control biopsy sample
How it was run: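 Flow cytometry on control B cells from a lymphoma biopsy, stained with a synthetic biotinylated cyclic peptide ligand. B cells were gated with a B220-specific antibody. Bound peptide was detected with FITC-labelled streptavidin.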

| Sequence | binding to BCRs on transduced Raji cells (in words) [1] | staining by the FL1 peptide (in words) [2] |
| --- | --- | --- |
| CMPHWQNHC (disulfide 1-9 (inferred)) [FL2] | BCRs capable of binding to the peptides were present on these cells | – |
| CTTDQARKC (disulfide 1-9 (inferred)) [FL3] | BCRs capable of binding to the peptides were present on these cells | – |
| CILDLPKFC (disulfide 1-9 (inferred)) [FL1] | BCRs capable of binding to the peptides were present on these cells | did not demonstrate any significant staining |
